Screens as filed in PubChem BioAssay.
In the library only some 1.7% were active in any assay of this set; here they are far more common.
LMPTP block – LMPTP phosphatase inhibitors, primary screen, biochemical, fluorescence intensity, uHTS | inhibition, % at 20 µM | recombinant LMPTP-A, OMFP fluorogenic substrate | Low molecular weight phosphotyrosine protein phosphatase (Homo sapiens), P24666 | AID 651560, 2012 | 0.22% of 360,000 active;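 active = compounds that cut the enzyme signal by at least half of the control window in the single-dose screen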;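 also: plate controls were DMSO wells with enzyme plus substrate for no effect and substrate without enzyme for full effect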
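test system = LMPTP-A | amount = 0.625 nM LMPTP-A final | reagent = fluorogenic phosphatase substrate OMFP at 400 µM final | incubation = 50 min at room temperature | benchmarks = no-enzyme low control, uninhibited high control | medium = Bis-Tris pH 6.0, DTT, detergent | signal = fluorescence intensity of OMFP turnover product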
SUMO1 PPI mod – modulators of SUMO1 protein-protein interactions, primary screen, biochemical, uHTS; Small ubiquitin-related modifier 1 (Homo sapiens), P63165; SUMO1 binding to a labelled peptide, TR-FRET, 1 h; inhibition, % at 20 µM; 0.33% of 360,000 active; AID 602429, 2012; in the data active = inhibition above about 37%
STEP block – STEP phosphatase inhibitors, primary screen, biochemical, fluorescence intensity, uHTS | recombinant STEP, OMFP fluorogenic substrate | Tyrosine-protein phosphatase non-receptor type 5 (Homo sapiens), P54829 | inhibition, % at 20 µM | 0.25% of 360,000 active;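 active = inhibition at 20 µM, scaled per plate between control wells, above about 37%, limit read from the data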;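 also: 0% = DMSO with enzyme and substrate and 100% = substrate only without enzyme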
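Assay system: isolated STEP enzyme. Buffer or medium: pH 6.0 Bis-Tris with DTT and Tween 20. Also added: fluorogenic phosphatase substrate OMFP at 25 µM final. Dosing: 20 µM, 1% DMSO. Timing: 20 min reaction, room temperature, in the dark. Measured by: fluorescence intensity, excitation 480 nm, emission 540 nm. Evaluation: normalized % inhibition.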
DNMT1 inh – human DNMT1 methyltransferase inhibitors, primary screen, biochemical, molecular beacon, fluorescence, HinP1I cleavage, uHTS; 0.83% of 360,000 active; DNA (cytosine-5)-methyltransferase 1 (Homo sapiens), P26358; inhibition (reported as % activation of signal), % at 10 µM; AID 588458, 2011; in the data active = inhibition above about 50%
Scp-1 inhibitor – Scp-1 phosphatase inhibitors, primary screen, biochemical, colorimetric, uHTS; 0.88% of 340,000 active; inhibition, % at 20 µM; Recombinant Scp1, phosphopeptide, malachite green phosphate absorbance; Carboxy-terminal domain RNA polymerase II polypeptide A small phosphatase 1 (Homo …; AID 493091, 2011;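 active = inhibition above about 50% at 20 µM, limit read from the data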;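 also: plate controls were DMSO wells with enzyme for no effect and wells lacking enzyme for full effect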
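Material: truncated SCP-1 phosphatase (76-261aa) / Buffer or medium: 50 mM Tris acetate pH 5.5, 0.005% Tween-20, 10 mM MgCl2 / Compound dosing: one concentration, 20 µM, with 1.0% DMSO / Incubation: 45 min room-temperature reaction, 5 min colour, 30 min stabiliser / Detection: colorimetric free-phosphate detection, absorbance 630 nm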
Active calls of the source: *; x = no result given.

SMILES	LMPTP block	SUMO1 PPI mod	STEP block	DNMT1 inh	Scp-1 inhibitor
O=C(/C=C/c1cc[n+](CC(=O)c2ccc3cccc4c3c2CC4)cc1)c1ccc2cccc3c2c1CC3	54.4*	131.6*	19.2	102.3*	17.4
COCCNC(=O)C1(C)CCCN(C(=O)c2cnc3ccccc3n2)C1 (centres undefined)	-2.5	-6.0	-1.7	3.1	x
CCOC(=O)C1=C(COc2ccccc2)NC(=O)NC1c1ccc(Cl)cc1 (centres undefined)	-1.1	68.7*	-2.8	4.0	49.7
CCCCn1c(N)c(S(=O)(=O)c2ccc(C)cc2)c2nc3ccccc3nc21	5.0	39.4*	-2.7	-26.9	3.0
CCOC(=O)COc1nc(C)c(Br)c(OC)n1	-0.8	61.1*	-2.6	2.3	1.5
CCn1cc(C(=O)O)c(=O)c2cc(F)c(N3CCN(S(=O)(=O)c4ccc5c(c4)OCCO5)CC3)cc21	61.7*	4.8	-0.4	-1.3	0.6
N=c1c(C(=O)NCc2ccc3c(c2)OCO3)cc2c(=O)n3ccccc3nc2n1Cc1cccnc1	65.2*	-20.8	1.6	0.2	-2.5
CCOC(=O)c1sc2nc3c(SCCC#N)cc(C(=O)c4cc(F)ccc4O)cn3c(=O)c2c1C	-0.1	9.4	4.5	-4.5	-27.1
CCc1nnc(NC(=O)CSc2sc3c(O)cc(=O)[nH]c3c2C#N)s1	32.0	40.3*	33.2	82.9*	95.2*
COC(=O)CCC(=O)Nc1c(C)n(C)n(-c2ccccc2)c1=O	0.1	-2.4	-0.2	3.7	-0.8
Cc1cccc(/C=N/NC(=O)Cc2ccc(Cl)cc2)c1O	1.6	8.4	2.4	1.7	-6.5
C=C1C(=O)C23C(O)C1CCC2C12CCCC(C)(COC(C)=O)C1C(O)C3(O)OC2 (centres undefined)	-1.6	0.4	-2.9	2.6	-7.6
COc1cc(-c2nc(-c3ccc(Br)o3)no2)cc(OC)c1OC	1.5	53.2*	3.1	45.3	-6.6
COc1ccc(Br)cc1C1CC(=O)N2CN(Cc3ccccc3)CSC2=C1C#N (centres undefined)	9.6	5.5	46.4*	-18.2	-12.0
CCn1c(=NC(=O)c2ccc(N3C(=O)CCC3=O)cc2)sc2c(OC)ccc(OC)c21	3.6	-30.2	3.5	2.1	58.0*
O=C(CSc1nnc(SCc2ccccc2)s1)N/N=C/c1c[nH]c2ccccc12	12.2	75.2*	4.2	4.0	-2.3
COc1ccc(-c2ccc(-c3noc(-c4ccco4)n3)c(OC)n2)cc1	0.9	2.9	-1.2	0.3	-4.4
C[n+]1c(/C=C/c2ccc3c(c2)OCO3)ccc2ccccc21	-0.4	-8.0	-1.4	2.0	105.1*
O=C(Nc1cccc(S(=O)(=O)N2CCCCCC2)c1)c1ccc2c(c1)OCO2	1.7	13.2	-0.3	6.5	-14.7
NC(Cc1ccc(C(F)(F)F)cc1)c1csc(Nc2cc(NCc3ccco3)ncn2)n1 (centres undefined)	1.3	-30.0	0.7	-29.4	x
